Results on 37 sequences are retold here after the array DNA melting data of Ke et al. (doi:10.1101/2024.01.08.574731).

Series [1] in a line: folding enthalpy; higher = less favourable; fluorescence melt of hairpins on a sequencing array, two-state fit. As to conditions: sodium 0.088 M. The method, boiled down:
(§1)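 Melting temperature and folding enthalpy were obtained by bootstrapped two-state fitting. Fits used Cy3 fluorescence of library hairpins with annealed Cy3 and quencher oligos on a sequenced MiSeq flow cell, imaged in 50 mM Na-HEPES pH 8.0, 25 mM NaCl in 2.5 °C steps up to 60 °C and normalised to pre-quench Cy3 and control constructs. Four replicates were combined by inverse-variance weighting, and fitted temperatures were raised by 9.35 °C to match UV melts.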

The nature of series [2]: melting temperature; fluorescence melt of hairpins on a sequencing array, two-state fit, raised by 9.35 °C to match UV melts. To be noted: sodium 0.088 M. The method, boiled down: as §1

Consider GCTGTTCGAAAGAAGAGC (((.(((....))).))), for which, in series [1], the folding enthalpy is -37.2 kcal/mol. Also, the Tm in series [2] was found to be 50.6 °C.
For GCTGTTGAAAAACAGC ((((((....)))))), in that order: -38.6 kcal/mol and 59.2 °C.
GCTGTTGCGAAAGCAAGC (((..(((....)))))): the folding enthalpy in series [1] is -12.6 kcal/mol. Moreover, in series [2], the Tm was 47.3 °C.
For GCTTAAACGAAAGTTAGC (((..(((....)))))), in that order: -16.2 kcal/mol and 33.9 °C.
As for GCTTACCCGAAAGGGAGC (((..(((....)))))), the folding enthalpy in series [1] is -15.3 kcal/mol. Besides, the Tm in series [2] stood at 39 °C.
Take GCTTACGAAAGTACAAGC ((((((....)))..))): in series [1], the folding enthalpy was -20 kcal/mol. The Tm in series [2] is 37.6 °C.
Take GCTTACGAAAGTACGAGC ((((((....)))..))): in series [1], the folding enthalpy is -20.3 kcal/mol. The Tm in series [2] amounted to 32.1 °C.
With GCTTACGAAAGTATTAGC ((((((....)))..))), in series [1], the folding enthalpy was -23.9 kcal/mol. In addition, the Tm in series [2] was determined as 33.5 °C.
The matching figures for GCTTACGGAAACATAAGC (((((.(....).))))): -21.6 kcal/mol and 35.1 °C.
GCTTAGCGAAAGCGGAGC (((..((....))..))): in series [1], the folding enthalpy is -16.8 kcal/mol. For the same sequence, the Tm in series [2] stood at 58.7 °C.
For GCTTAGCGAAAGCTAGC (((.(((....)))))), in that order: -19.2 kcal/mol and 53.8 °C.
As for GCTTAGCGAAAGCTCCGC ((..(((....)))..)), the folding enthalpy in series [1] is -12.8 kcal/mol. Further, in series [2], the Tm was 36 °C.
The matching figures for GCTTAGGCGAAAGCCAGC (((..(((....)))))): -15.1 kcal/mol and 44.4 °C.
The matching figures for GCTTATGGAAACATGAGC (((.(((....))).))): -33.5 kcal/mol and 45.6 °C.
As to GCTTCACCGAAAGGTAGC (((..(((....)))))), in series [1], the folding enthalpy is -16.8 kcal/mol. Besides, the Tm in series [2] came to 35.3 °C.
For GCTTCAGAAATGAAGC ((((((....)))))), in that order: -33.7 kcal/mol and 55.7 °C.
The matching figures for GCTTCAGGAAACTGAAGC (((((((....))))))): -32.9 kcal/mol and 66 °C.
GCTTCCCGAAAGGGGAGC (((.(((....))).))): the folding enthalpy in series [1] is -46 kcal/mol. In addition, the Tm in series [2] turned out to be 65.5 °C.
For GCTTCCCGAAAGGGTAGC (((.(((....))).))), in series [1], the folding enthalpy was -33.9 kcal/mol. Also, the Tm in series [2] came to 56.4 °C.
With GCTTCCGAAAGGAAAAGC ((((((....)))..))), the folding enthalpy in series [1] is -17.6 kcal/mol. Besides, in series [2], the Tm is 49.7 °C.
The matching figures for GCTTCCGAAAGGAATAGC ((((((....)))..))): -17.8 kcal/mol and 44 °C.
For GCTTCCGGAAACAGAAGC (((((.(....).))))), in that order: -30.6 kcal/mol and 41.9 °C.
For GCTTCGCGAAAGCAAGGC ((.(.((....)).).)), in that order: -12.3 kcal/mol and 36.1 °C.
Take GCTTCGCGAAAGCACAGC (((..((....))..))): in series [1], the folding enthalpy is -15.3 kcal/mol. In series [2], the Tm amounted to 38.2 °C.
As for GCTTCGCGAAAGCCAAGC ((((.((....)).)))), the folding enthalpy in series [1] is -18.2 kcal/mol. In addition, the Tm in series [2] was determined as 50.3 °C.
As for GCTTCGCGAAAGCCGAGC (((..((....))..))), the folding enthalpy in series [1] is -18.5 kcal/mol. Further, the Tm in series [2] amounted to 41.7 °C.
Regarding GCTTCGCGAAAGCTAAGC ((((.((....)).)))), the folding enthalpy in series [1] was -20.5 kcal/mol. Also, the Tm in series [2] came out at 57.2 °C.
The matching figures for GCTTCGCGAAAGCTGAGC (((..((....))..))): -14.5 kcal/mol and 45.5 °C.
For GCTTCGCGAAAGCTTAGC (((..((....))..))), in that order: -15.2 kcal/mol and 50.2 °C.
The matching figures for GCTTCGGCGAAAGCCAGC (((..(((....)))))): -10.3 kcal/mol and 40.2 °C.
GCTTCGGGAAACTGAAGC (((((.(....).))))): in series [1], the folding enthalpy was -41.3 kcal/mol. The Tm in series [2] came to 53.2 °C.
The matching figures for GCTTCGGGAAACTGGAGC (((.(.(....).).))): -32.7 kcal/mol and 39.1 °C.
The matching figures for GCTTCTCCGAAAGGAAGC (((..(((....)))))): -24.2 kcal/mol and 45.3 °C.
For GCTTCTGCGAAAGCAAGC (((..(((....)))))), in that order: -9.99 kcal/mol and 38.3 °C.
For GCTTCTGGAAACAGAGGC ((.((((....)))).)), in series [1], the folding enthalpy is -33 kcal/mol. Also, in series [2], the Tm came out at 48.3 °C.
Turning to GCTTGACGAAAGTCCAGC (((.(((....))).))), in series [1], the folding enthalpy is -26.6 kcal/mol. For the same sequence, the Tm in series [2] was determined as 49.9 °C.
For the sequence GCTTGAGGAAACCCAAGC (((((.(....).))))), in series [1], the folding enthalpy was -37 kcal/mol. Moreover, the Tm in series [2] is 46 °C.
